According to ChEMBL document CHEMBL1132225, “Novel antidiabetic and hypolipidemic agents. 3. Benzofuran-containing thiazolidinediones” (J Med Chem, 1999):
Where “and” joins values, the source holds several entries; their conditions need not be identical. Identical values can stand only once. Calls of active or inactive are those of the source. No cut-off for these calls is given here.

Key:
[1] = Pharmacokinetic Parameter, half life period measured in Female Wistar Rats at 100 mg/kg by po administration; format: ADME, organism-based; parameters: dose 100 mg/kg, route oral; details: rat, in vivo
[2] = Pharmacokinetic Parameter, Tmax is the time at which maximum concentration (Cmax) is reached in Female Wistar Rats at 100 mg/kg by po administration; format: ADME, organism-based; parameters: dose 100 mg/kg, route oral; details: rat, in vivo
[3] = Pharmacokinetic Parameter, AUC (0-infinity) is the area under the plasma concentration versus time curve extrapolated to infinity in Female Wistar Rats at 100 mg/kg by po administration; format: ADME, organism-based; parameters: time infinity, dose 100 mg/kg, route oral; details: rat, read-out: AUC 0-infinity
[4] = Pharmacokinetic Parameter, AUC (0-t) is the area under the plasma concentration versus time curve in Female Wistar Rats at 100 mg/kg by po administration; format: ADME, organism-based; parameters: dose 100 mg/kg, route oral; details: rat
[5] = Pharmacokinetic Parameter, Cmax is observed maximum plasma concentration in Female Wistar Rats at 100 mg/kg by po administration; format: ADME, organism-based; parameters: dose 100 mg/kg, route oral; details: rat
Rattus norvegicus [6] = organism: Rattus norvegicus; test: The AUC(0-infinity) values in female wistar rats.; format: ADME, organism-based; parameters: time infinity; details: in vivo
Rattus norvegicus [7] = organism: Rattus norvegicus; test: The AUC(0-t)values in female wistar rats.; format: ADME, organism-based; details: in vivo
[8] = Pharmacokinetic Parameter, Kel is elimination rate constant in Female Wistar Rats at 100 mg/kg by po administration; format: ADME, organism-based; parameters: dose 100 mg/kg, route oral; details: rat, in vivo
[9] = The Kel values in female wistar rats.; format: ADME, organism-based; details: rat, in vivo
[10] = The Cmax values in female wistar rats.; format: ADME, organism-based; details: rat, in vivo
[11] = The half life period in female wistar rats.; format: ADME, organism-based; details: rat, in vivo
Summary of the method: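 Female Wistar rats (200–225 g), fasted 12 h overnight with water, fed 3 h post-dose; single 100 mg/kg oral dose as 0.5% CMC suspension. Retro-orbital blood sampled at multiple times; 0.2 mL plasma extracted, analysed by reverse-phase C18 HPLC with internal standard. Parameters by noncompartmental analysis; mean ± SD, n = 4.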

[12] = The Tmax values in female wistar rats.; format: ADME, organism-based; details: rat, in vivo
Mus musculus [13] = organism: Mus musculus; test: Percent reduction of plasma glucose after 6 days of treatment (various doses).; format: functional
Mus musculus [14] = organism: Mus musculus; test: The compound was tested for percent reduction of plasma triglyceride after 6 days of treatment.; format: functional; parameters: concentration or dose not given beside the values
Mus musculus [15] = test: Percent reduction of plasma glucose (PG) after 6 days of treatment. It is the mean of standard deviation observed in plasma glucose (PG) in db/db mice at dose of 200 mg/kg/day; format: functional; details: route oral
Mus musculus [16] = test: Percent reduction of plasma glucose (PG) after 6 days of treatment. It is the mean of standard deviation observed in plasma glucose (PG) in db/db mice at dose of 30 mg/kg/day; NA = Not Active; format: functional, organism-based
Mus musculus [17] = test: Percent reduction in plasma triglyceride (TG) after 6 days of treatment. It is the mean of standard deviation observed in plasma triglyceride (TG) in db/db mice at dose of 200 mg/kg/day; format: functional; details: route oral
Mus musculus [18] = test: Percent reduction in plasma triglyceride (TG) after 6 days of treatment. It is the mean of standard deviation observed in plasma triglyceride (TG) in db/db mice at dose of 30 mg/kg/day; NA = Not Active; format: functional, organism-based
[19] = biological target: T1, Peroxisome proliferator-activated receptor alpha (Homo sapiens) (UniProt Q07869); test: Compound was tested for fold transactivation of human Peroxisome proliferator activated receptor alpha at 50 uM
T1 sequence (whole entry): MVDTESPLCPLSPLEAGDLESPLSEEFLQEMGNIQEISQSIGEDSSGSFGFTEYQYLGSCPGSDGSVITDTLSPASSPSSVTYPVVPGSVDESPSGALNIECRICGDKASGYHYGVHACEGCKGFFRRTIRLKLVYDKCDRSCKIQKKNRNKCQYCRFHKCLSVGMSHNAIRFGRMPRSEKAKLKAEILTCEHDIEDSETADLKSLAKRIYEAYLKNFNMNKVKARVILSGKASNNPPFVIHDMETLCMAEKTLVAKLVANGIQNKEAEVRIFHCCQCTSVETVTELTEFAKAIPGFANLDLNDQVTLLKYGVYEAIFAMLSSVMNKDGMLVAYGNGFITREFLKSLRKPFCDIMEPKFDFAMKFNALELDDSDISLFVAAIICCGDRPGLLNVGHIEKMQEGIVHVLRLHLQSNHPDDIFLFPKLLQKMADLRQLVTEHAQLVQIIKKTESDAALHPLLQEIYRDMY

Mus musculus [20] = organism: Mus musculus; test: The compound was tested for percent reduction of plasma triglyceride after 6 days of treatment; not active; format: functional, organism-based
Mus musculus [21] = test: Percent reduction in plasma triglyceride (TG) after 6 days of treatment. It is the mean of standard deviation observed in plasma triglyceride (TG) in db/db mice at dose of 200 mg/kg/day; NA = Not Active; format: functional, organism-based
Mus musculus [22] = organism: Mus musculus; test: The compound was tested for percent reduction of plasma triglyceride after 6 days of treatment; Not Active; format: functional, organism-based
Mus musculus [23] = organism: Mus musculus; test: The compound was tested for percent reduction of plasma glucose after 6 days of treatment; Not Active; format: functional, organism-based
Mus musculus [24] = test: Percent reduction of plasma glucose (PG) after 6 days of treatment. It is the mean of standard deviation observed in plasma glucose (PG) in db/db mice at dose of 100 mg/kg/day; NA = Not Active; format: functional, organism-based
Mus musculus [25] = test: Percent reduction in plasma triglyceride (TG) after 6 days of treatment. It is the mean of standard deviation observed in plasma triglyceride (TG) in db/db mice at dose of 100 mg/kg/day; format: functional; details: route oral
[26] = biological target: T1, Peroxisome proliferator-activated receptor alpha (Homo sapiens); test: The fold activation against 50 u M Peroxisome proliferator activated receptor alpha(amino acids 167-468)
[27] = biological target: T2, Peroxisome proliferator-activated receptor gamma (Homo sapiens) (UniProt P37231); test: The fold activation against 1 amino acids 174-475)
T2 sequence (whole entry): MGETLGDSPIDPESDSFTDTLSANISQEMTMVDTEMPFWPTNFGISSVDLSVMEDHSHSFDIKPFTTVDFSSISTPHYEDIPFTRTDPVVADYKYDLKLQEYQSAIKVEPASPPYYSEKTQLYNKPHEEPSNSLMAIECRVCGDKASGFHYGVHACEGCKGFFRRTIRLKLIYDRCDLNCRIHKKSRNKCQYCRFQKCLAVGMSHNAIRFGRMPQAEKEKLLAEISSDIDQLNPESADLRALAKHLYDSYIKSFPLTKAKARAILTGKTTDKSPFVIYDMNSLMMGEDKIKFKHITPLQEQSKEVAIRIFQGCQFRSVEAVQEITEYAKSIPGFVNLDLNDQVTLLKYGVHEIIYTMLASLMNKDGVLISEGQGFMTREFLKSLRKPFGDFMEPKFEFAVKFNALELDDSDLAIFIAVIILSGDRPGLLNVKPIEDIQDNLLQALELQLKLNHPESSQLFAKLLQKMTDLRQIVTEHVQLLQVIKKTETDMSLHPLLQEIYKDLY

Mus musculus [28] = test: Percent reduction of plasma glucose (PG) after 6 days of treatment. It is the mean of standard deviation observed in plasma glucose (PG) in db/db mice at dose of 100 mg/kg/day; format: functional; details: route oral
Mus musculus [29] = test: Percent reduction of plasma glucose (PG) after 6 days of treatment. It is the mean of standard deviation observed in plasma glucose (PG) in db/db mice at dose of 30 mg/kg/day; format: functional; details: route oral
Mus musculus [30] = test: Percent reduction in plasma triglyceride (TG) after 6 days of treatment. It is the mean of standard deviation observed in plasma triglyceride (TG) in db/db mice at dose of 30 mg/kg/day; format: functional; details: route oral

Cc1c(C)c2c(c(C)c1O)CCC(C)(COc1ccc(CC3SC(=O)NC3=O)cc1)O2 (stereo not given) [TROGLITAZONE]
half-life [1]: 4.01 h | Tmax [2]: 2.25 h | AUC(0-inf) [3]: 27400 ng·h/mL | AUC(0-t) [4]: 25900 ng·h/mL | Cmax [5]: 5470 ng/mL | AUC (Rattus norvegicus [6]): 27400 ng·h/mL | AUC (Rattus norvegicus [7]): 25900 ng·h/mL | k el [8]: 5.56e-05 s⁻¹ | k el [9]: 5.56e-05 s⁻¹ | Cmax [10]: 5470 ng/mL | half-life [11]: 4.01 h | Tmax [12]: 2.25 h | Reduction (Mus musculus [13]): 26% | Reduction (Mus musculus [14]): 50% | PG (Mus musculus [15]): 26% | PG (Mus musculus [16]): inactive | TG (Mus musculus [17]): 50% | TG (Mus musculus [18]): inactive | Transactivation [19]: 1.12 fold

Cc1c(C)c2c(c(C)c1OCc1ccccc1)C(COc1ccc(/C=C3\SC(=O)NC3=O)cc1)C(C)(C)O2 (stereo not given)
Reduction (Mus musculus [13]): 10% | Reduction (Mus musculus [20]): inactive | PG (Mus musculus [15]): 10% | TG (Mus musculus [21]): inactive

Cc1c(C)c2c(c(C)c1OCc1ccccc1)C(CN(C)CCOc1ccc(/C=C3\SC(=O)NC3=O)cc1)C(C)(C)O2 (stereo not given)
Reduction (Mus musculus [13]): 23% | Reduction (Mus musculus [22]): inactive | PG (Mus musculus [15]): 23% | TG (Mus musculus [21]): inactive

Cc1c(C)c2c(c(C)c1OCc1ccccc1)C(CN1CCC[C@@H](Oc3ccc(/C=C4\SC(=O)NC4=O)cc3)C1)C(C)(C)O2 (stereo not given in full)
Reduction (Mus musculus [23]): inactive | Reduction (Mus musculus [14]): 52% | PG (Mus musculus [24]): inactive | TG (Mus musculus [25]): 52%

Cc1c(C)c2c(c(C)c1O)C(CN(C)CCOc1ccc(CC3SC(=O)NC3=O)cc1)C(C)(C)O2 (stereo not given)
Reduction (Mus musculus [13]): 19% | PG (Mus musculus [15]): 19%

Cc1c(C)c2c(c(C)c1OCc1ccccc1)C(CN1CCC[C@H]1COc1ccc(/C=C3\SC(=O)NC3=O)cc1)C(C)(C)O2 (stereo not given in full) [listing 1 of 2 here]
Fold activation [26]: 0.43 | Fold activation [27]: 1.03 | Transactivation [19]: 0.43 fold

Cc1c(C)c2c(c(C)c1OCc1ccccc1)C(CN1CCC[C@H]1COc1ccc(/C=C3\SC(=O)NC3=O)cc1)C(C)(C)O2 (stereo not given in full) [listing 2 of 2 here]
half-life [1]: 13.1 h | Tmax [2]: 3.5 h | AUC(0-inf) [3]: 23600 ng·h/mL | AUC(0-t) [4]: 15500 ng·h/mL | Cmax [5]: 1250 ng/mL | AUC (Rattus norvegicus [6]): 23600 ng·h/mL | AUC (Rattus norvegicus [7]): 15500 ng·h/mL | k el [8]: 1.39e-05 s⁻¹ | k el [9]: 1.39e-05 s⁻¹ | Cmax [10]: 1250 ng/mL | half-life [11]: 13.1 h | Tmax [12]: 3.5 h | Reduction (Mus musculus [13]): 66% and 40% | Reduction (Mus musculus [14]): 52% and 38% | PG (Mus musculus [28]): 66% | PG (Mus musculus [29]): 40% | TG (Mus musculus [25]): 52% | TG (Mus musculus [30]): 38%

Cc1c(C)c2c(c(C)c1O)C(CN1CCC[C@H]1COc1ccc(CC3SC(=O)NC3=O)cc1)C(C)(C)O2 (stereo not given in full)
Reduction (Mus musculus [13]): 37% and 28% | Reduction (Mus musculus [14]): 33% and 29% | PG (Mus musculus [28]): 37% | PG (Mus musculus [29]): 28% | TG (Mus musculus [25]): 33% | TG (Mus musculus [30]): 29% | Fold activation [26]: 0.46 | Fold activation [27]: 1.21 | Transactivation [19]: 0.46 fold

Cc1c(C)c2c(c(C)c1OCc1ccccc1)C(CN1CCC[C@H]1COc1ccc(CC3SC(=O)NC3=O)cc1)C(C)(C)O2.O=C(O)/C=C\C(=O)O (stereo not given in full)
PG (Mus musculus [29]): 24% | TG (Mus musculus [30]): 64%

Cc1c(C)c2c(c(C)c1OCc1ccccc1)C(CN1CCC[C@H]1COc1ccc(CC3SC(=O)NC3=O)cc1)C(C)(C)O2 (stereo not given in full)
Reduction (Mus musculus [13]): 48% and 37% | Reduction (Mus musculus [14]): 31% and 22% | PG (Mus musculus [28]): 48% | PG (Mus musculus [29]): 37% | TG (Mus musculus [25]): 31% | TG (Mus musculus [30]): 22%

Cc1c(C)c2c(c(C)c1O)C(COc1ccc(/C=C3\SC(=O)NC3=O)cc1)C(C)(C)O2 (stereo not given)
Reduction (Mus musculus [13]): 11% | Reduction (Mus musculus [20]): inactive | PG (Mus musculus [15]): 11% | TG (Mus musculus [21]): inactive
